In brackets after ≈: the same amount, converted by molar mass. Activity calls are given as the source filed them. No cut-off for these calls is given here.
Tests used:
Candida tropicalis [1] = test: Antifungal activity against Candida tropicalis by microplate reader analysis; format: functional
Candida albicans [2] = test: Antifungal activity against Candida albicans ATCC 10231 assessed as growth inhibition at 125 ug/mL after 24 hrs by microplate reader analysis; format: functional; details: ATCC 10231, 24 h, read-out: GI
Procedure, shortened: (§1)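 96-well RPMI-1640 wells with compound at final 250–0.98 µg/mL (DMSO ≤1%). Inoculum 100 µL, 1–5 × 10³ CFU/mL, 200 µL final. Each well includes growth (DMSO, no compound) and sterility controls. % inhibition = 100 − (CTW−SCW)/(GCW−SCW) × 100, run in duplicate.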

Cryptococcus neoformans [3] = test: Antifungal activity against Cryptococcus neoformans ATCC 32264 after 48 hrs by microplate reader analysis; format: functional; details: ATCC 32264, 48 h
Procedure, shortened: (§2)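 Microplate growth-inhibition assay in RPMI-1640, compound at final 250–0.98 µg/mL (DMSO ≤1%). Inoculum 1–5 × 10³ CFU/mL. Sterility and DMSO growth controls included. Percent inhibition is computed from blank-corrected OD relative to the growth control, tested in duplicate.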

Candida tropicalis [4] = test: Antifungal activity against Candida tropicalis after 48 hrs by NCCLS broth microdilution method; format: functional; details: read-out: MIC100
Procedure, shortened: (§3)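 Yeast MIC by NCCLS M27-A3 broth microdilution in RPMI-1640 buffered to pH 7.0 with MOPS. Twofold dilutions of 250–0.98 µg/mL, final DMSO ≤1%. Inoculum 1–5 × 10³ CFU/mL. Incubated at 30 °C in a moist dark chamber. Read visually at 48 h. MIC100 is the lowest concentration with no visible growth versus drug-free control.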

Cryptococcus neoformans [5] = test: Fungicidal activity against Cryptococcus neoformans ATCC 32264 after 48 hrs by agar plate dilution method; format: functional; details: ATCC 32264, 48 h
Procedure, shortened: (§4)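 MFC: after the microdilution MIC, material from each clear well was plated onto RPMI-1640 agar buffered with MOPS. Plates incubated at 30 °C and read after 48 h. MFC is the lowest concentration giving total inhibition of visible growth.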

Aspergillus flavus = test: Antifungal activity against Aspergillus flavus ATCC 9170 at 0.98 to 250 ug/mL by NCCLS broth microdilution method; format: functional, organism-based
Procedure, shortened: (§5)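 MIC by broth microdilution per NCCLS M27-A3/M38-A2 in RPMI-1640 buffered to pH 7.0 with MOPS. Twofold dilutions from 250–0.98 µg/mL, final DMSO ≤1%. Inoculum 1–5 × 10³ CFU/mL. Incubated in a moist dark chamber, 30 °C for Aspergillus and 28–30 °C for dermatophytes. Read visually when control growth allowed. Endpoint is the lowest concentration giving total inhibition of visible growth (MIC100).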

Cryptococcus neoformans [6] = test: Antifungal activity against Cryptococcus neoformans ATCC 32264 assessed as growth inhibition at 31.25 ug/mL after 48 hrs by microplate reader analysis; format: functional; details: ATCC 32264, 48 h, read-out: GI; procedure, shortened: as §2
Candida tropicalis [7] = test: Antifungal activity against Candida tropicalis assessed as growth inhibition at 62.5 ug/mL by microplate reader analysis; format: functional; details: read-out: GI
[8] = Acute toxicity in bony fish assessed as mortality at 5 ug/mL after 96 hrs; details: actinopterygii, 96 h
Procedure, shortened: (§6)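 Guppy (Poecilia reticulata) acute static exposure: 10 fish per concentration in 2 L wide-mouthed jars holding the test solution. Compounds were added from […] to give the final concentrations. Dead fish were counted and removed every 24 h, with general condition noted; percentage mortality was scored at 96 h. Two experiments, each in triplicate.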

Cryptococcus neoformans [9] = test: Antifungal activity against Cryptococcus neoformans ATCC 32264 assessed as growth inhibition at 62.5 ug/mL after 48 hrs by microplate reader analysis; format: functional; details: ATCC 32264, 48 h, read-out: GI; procedure, shortened: as §2
Candida albicans [10] = test: Antifungal activity against Candida albicans ATCC 10231 assessed as growth inhibition at 62.5 ug/mL after 24 hrs by microplate reader analysis; format: functional; details: ATCC 10231, 24 h, read-out: GI; procedure, shortened: as §1
Candida albicans [11] = test: Antifungal activity against Candida albicans ATCC 10231 assessed as growth inhibition at 7.8 ug/mL after 24 hrs by microplate reader analysis; format: functional; details: ATCC 10231, 24 h, read-out: GI; procedure, shortened: as §1
[12] = Acute toxicity in bony fish assessed as mortality at 0.8 ug/mL after 48 hrs; details: actinopterygii; read-out: Activity
Nannizzia gypsea [13] = test: Fungicidal activity against Microsporum gypseum CCC 115 after 48 hrs by agar plate dilution method; format: functional; details: CCC 115, 48 h; procedure, shortened: as §4
Candida albicans [14] = test: Antifungal activity against Candida albicans ATCC 10231 assessed as growth inhibition at 15.6 ug/mL after 24 hrs by microplate reader analysis; format: functional; details: ATCC 10231, 24 h, read-out: GI; procedure, shortened: as §1
Candida tropicalis [15] = test: Antifungal activity against Candida tropicalis assessed as growth inhibition at 15.6 ug/mL by microplate reader analysis; format: functional; details: read-out: GI
Candida albicans [16] = test: Antifungal activity against Candida albicans ATCC 10231 after 48 hrs by NCCLS broth microdilution method; format: functional; details: ATCC 10231, 48 h, read-out: MIC100; procedure, shortened: as §3
Trichophyton rubrum [17] = test: Fungicidal activity against Trichophyton rubrum CCC 110 after 48 hrs by agar plate dilution method; format: functional; details: CCC 110, 48 h
Procedure, shortened: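 Samples from each clear well of the MIC broth microdilution tray were plated onto RPMI-1640 agar buffered with MOPS. That tray had compounds twofold diluted in RPMI (pH 7.0, MOPS) from 250–0.98 µg/mL with inoculum of 1–5 × 10³ CFU/mL, incubated at 28–30 °C for dermatophytes. Plates were incubated at 30 °C and read at 48 h. MFC was taken as the lowest concentration giving total inhibition of visible growth.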

Candida albicans [18] = test: Fungicidal activity against Candida albicans ATCC 10231 after 48 hrs by agar plate dilution method; format: functional; details: ATCC 10231, 48 h; procedure, shortened: as §4
Candida tropicalis [19] = test: Antifungal activity against Candida tropicalis assessed as growth inhibition at 7.8 ug/mL by microplate reader analysis; format: functional; details: read-out: GI
Cryptococcus neoformans [20] = test: Antifungal activity against Cryptococcus neoformans ATCC 32264 assessed as growth inhibition at 15.6 ug/mL after 48 hrs by microplate reader analysis; format: functional; details: ATCC 32264, 48 h, read-out: GI; procedure, shortened: as §2
[21] = system: Trichophyton mentagrophytes; test: Fungicidal activity against Trichophyton mentagrophytes ATCC 9972 after 48 hrs by agar plate dilution method; format: functional; details: ATCC 9972, 48 h; procedure, shortened: as §4
Candida tropicalis [22] = test: Antifungal activity against Candida tropicalis assessed as growth inhibition at 3.9 ug/mL by microplate reader analysis; format: functional; details: read-out: GI
Candida tropicalis [23] = test: Antifungal activity against Candida tropicalis assessed as growth inhibition at 125 ug/mL by microplate reader analysis; format: functional; details: read-out: GI
Candida albicans [24] = test: Antifungal activity against Candida albicans ATCC 10231 assessed as growth inhibition at 31.25 ug/mL after 24 hrs by microplate reader analysis; format: functional; details: ATCC 10231, 24 h, read-out: GI; procedure, shortened: as §1
Aspergillus niger = test: Antifungal activity against Aspergillus niger ATCC 9029 at 0.98 to 250 ug/mL by NCCLS broth microdilution method; format: functional, organism-based; procedure, shortened: as §5
Cryptococcus neoformans [25] = test: Antifungal activity against Cryptococcus neoformans ATCC 32264 assessed as growth inhibition at 7.8 ug/mL after 48 hrs by microplate reader analysis; format: functional; details: ATCC 32264, 48 h, read-out: GI; procedure, shortened: as §2
Candida albicans [26] = test: Antifungal activity against Candida albicans ATCC 10231 assessed as growth inhibition at 3.9 ug/mL after 24 hrs by microplate reader analysis; format: functional; details: ATCC 10231, 24 h, read-out: GI; procedure, shortened: as §1
Cryptococcus neoformans [27] = test: Antifungal activity against Cryptococcus neoformans ATCC 32264 assessed as growth inhibition at 250 ug/mL after 48 hrs by microplate reader analysis; format: functional; details: ATCC 32264, 48 h, read-out: GI; procedure, shortened: as §2
Candida albicans [28] = test: Antifungal activity against Candida albicans ATCC 10231 assessed as growth inhibition at 250 ug/mL after 24 hrs by microplate reader analysis; format: functional; details: ATCC 10231, 24 h, read-out: GI; procedure, shortened: as §1
Candida tropicalis [29] = test: Antifungal activity against Candida tropicalis assessed as growth inhibition at 250 ug/mL by microplate reader analysis; format: functional; details: read-out: GI
Candida albicans [30] = test: Antifungal activity against Candida albicans ATCC 10231 after 24 hrs by microplate reader analysis; format: functional; details: ATCC 10231, 24 h; procedure, shortened: as §1
Cryptococcus neoformans [31] = test: Antifungal activity against Cryptococcus neoformans ATCC 32264 assessed as growth inhibition at 3.9 ug/mL after 48 hrs by microplate reader analysis; format: functional; details: ATCC 32264, 48 h, read-out: GI; procedure, shortened: as §2
[32] = Acute toxicity in bony fish assessed as mortality at 1.6 ug/mL after 24 hrs; details: actinopterygii; read-out: Activity
[33] = system: Trichophyton mentagrophytes; test: Antifungal activity against Trichophyton mentagrophytes ATCC 9972 by NCCLS broth microdilution method; format: functional; details: read-out: MIC100; procedure, shortened: as §5
Cryptococcus neoformans [34] = test: Antifungal activity against Cryptococcus neoformans ATCC 32264 after 48 hrs by NCCLS broth microdilution method; format: functional; details: ATCC 32264, 48 h, read-out: MIC100; procedure, shortened: as §3
Trichophyton rubrum [35] = test: Antifungal activity against Trichophyton rubrum CCC 110 by NCCLS broth microdilution method; format: functional; details: read-out: MIC100; procedure, shortened: as §5
Candida tropicalis [36] = test: Fungicidal activity against Candida tropicalis after 48 hrs by agar plate dilution method; format: functional; procedure, shortened: as §4
Cryptococcus neoformans [37] = test: Antifungal activity against Cryptococcus neoformans ATCC 32264 assessed as growth inhibition at 125 ug/mL after 48 hrs by microplate reader analysis; format: functional; details: ATCC 32264, 48 h, read-out: GI; procedure, shortened: as §2
Candida tropicalis [38] = test: Antifungal activity against Candida tropicalis assessed as growth inhibition at 31.25 ug/mL by microplate reader analysis; format: functional; details: read-out: GI
Nannizzia gypsea [39] = test: Antifungal activity against Microsporum gypseum CCC 115 by NCCLS broth microdilution method; format: functional; details: read-out: MIC100; procedure, shortened: as §5
Aspergillus fumigatus = test: Antifungal activity against Aspergillus fumigatus ATCC 26934 at 0.98 to 250 ug/mL by NCCLS broth microdilution method; format: functional, organism-based; procedure, shortened: as §5
[40] = Acute toxicity in bony fish assessed as mortality at 0.4 ug/mL after 96 hrs; details: actinopterygii; read-out: Activity; procedure, shortened: as §6

COc1nc(N)c(N=O)c(OCc2ccccc2)n1
MIC50 (Candida tropicalis [1]): 7.8 mg/L (≈ 30 µM)
inhibition of growth at 125 µg/mL (Candida albicans [2]): 100%
MIC50 (Cryptococcus neoformans [3]): 3.9 mg/L (≈ 15 µM)
MIC (Candida tropicalis [4]): 31.2 mg/L (≈ 120 µM)
MFC (Cryptococcus neoformans [5]): 125 mg/L (≈ 480 µM)
Activity (Aspergillus flavus): inactive
inhibition of growth at 31.25 µg/mL (Cryptococcus neoformans [6]): 88.1%
inhibition of growth at 62.5 µg/mL (Candida tropicalis [7]): 100%
Activity [8]: Non-toxic
inhibition of growth at 62.5 µg/mL (Cryptococcus neoformans [9]): 100%
inhibition of growth at 62.5 µg/mL (Candida albicans [10]): 100%
inhibition of growth at 7.8 µg/mL (Candida albicans [11]): 56.9%
mortality at 48 h, 0.8 ug/mL [12]: 100%
MFC (Nannizzia gypsea [13]): 62.5 mg/L (≈ 240 µM)
inhibition of growth at 15.6 µg/mL (Candida albicans [14]): 99.6%
inhibition of growth at 15.6 µg/mL (Candida tropicalis [15]): 96.7%
MIC (Candida albicans [16]): 31.2 mg/L (≈ 120 µM)
MFC (Trichophyton rubrum [17]): 125 mg/L (≈ 480 µM)
MFC (Candida albicans [18]): 62.5 mg/L (≈ 240 µM)
inhibition of growth at 7.8 µg/mL (Candida tropicalis [19]): 56.7%
inhibition of growth at 15.6 µg/mL (Cryptococcus neoformans [20]): 80.2%
MFC [21]: 125 mg/L (≈ 480 µM)
inhibition of growth at 3.9 µg/mL (Candida tropicalis [22]): 19.7%
inhibition of growth at 125 µg/mL (Candida tropicalis [23]): 100%
inhibition of growth at 31.25 µg/mL (Candida albicans [24]): 100%
Activity (Aspergillus niger): inactive
inhibition of growth at 7.8 µg/mL (Cryptococcus neoformans [25]): 78.1%
inhibition of growth at 3.9 µg/mL (Candida albicans [26]): 47.2%
inhibition of growth at 250 µg/mL (Cryptococcus neoformans [27]): 100%
inhibition of growth at 250 µg/mL (Candida albicans [28]): 100%
inhibition of growth at 250 µg/mL (Candida tropicalis [29]): 100%
MIC50 (Candida albicans [30]): 7.8 mg/L (≈ 30 µM)
inhibition of growth at 3.9 µg/mL (Cryptococcus neoformans [31]): 49.2%
mortality at 24 h, 1.6 ug/mL [32]: 100%
MIC [33]: 125 mg/L (≈ 480 µM)
MIC (Cryptococcus neoformans [34]): 62.5 mg/L (≈ 240 µM)
MIC (Trichophyton rubrum [35]): 125 mg/L (≈ 480 µM)
MFC (Candida tropicalis [36]): 62.5 mg/L (≈ 240 µM)
inhibition of growth at 125 µg/mL (Cryptococcus neoformans [37]): 100%
inhibition of growth at 31.25 µg/mL (Candida tropicalis [38]): 100%
MIC (Nannizzia gypsea [39]): 62.5 mg/L (≈ 240 µM)
Activity (Aspergillus fumigatus): inactive
mortality at 96 h, 0.4 ug/mL [40]: 0%

From ChEMBL document CHEMBL2146464, “Structure-activity relationship study of nitrosopyrimidines acting as antifungal agents” (Bioorg Med Chem, 2012)
